54 compounds from ChEMBL document CHEMBL1125267, “Linear discriminant and multiple regression analyses of anticoccidial triazines” (1991) can be followed below.

This test in a line: Minimum effective concentration (MEC) value was determined as a measure of anti-coccidial activity (MEC is expressed as mmol/kg of feed). Format: functional. A digest of the protocol:
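Dietary activity was graded by the lowest effective feed level, originally in ppm and converted to mmol/kg of feed. Where MEC was only bounded (>250 ppm or >500 ppm), it was assigned the next higher feed level.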
In turn, `CSc1ccc(Oc2c(C)cc(-n3ncc(=O)[nH]c3=O)cc2C)cc1C` registered an MEC of 2 p.p.m. The value for `Cc1cc(-n2ncc(=O)[nH]c2=O)ccc1Oc1ccc(Cl)cc1` was 60 p.p.m; that for `COc1c(Cl)cc(-n2ncc(=O)[nH]c2=O)cc1Cl` was 250 p.p.m; that for `O=c1cnn(-c2ccc(Cc3ccc(Cl)cc3)c(Cl)c2)c(=O)[nH]1` was 8 p.p.m. The value for `O=c1cnn(-c2ccc(Oc3ccc4cc(Br)ccc4c3)c(Cl)c2)c(=O)[nH]1` was 7.5 p.p.m. `Cc1cc(-n2ncc(=O)[nH]c2=O)cc(C)c1S(=O)(=O)N1CCOCC1` registered an MEC of 15 p.p.m. Then `CSc1ccc(Oc2ccc(-n3ncc(=O)[nH]c3=O)cc2Cl)cc1`, with 3.8 p.p.m; and `Cc1cc(-n2ncc(=O)[nH]c2=O)cc(Cl)c1Oc1ccc(C(C)O)cc1` (centres undefined), with 2 p.p.m; and `O=c1cnn(-c2cc(Cl)c(Sc3ccc(Cl)cc3)c(Cl)c2)c(=O)[nH]1`, with 0.2 p.p.m. For `Cc1cc(Cl)cc(-n2ncc(=O)[nH]c2=O)c1`, the MEC is on record as 15 p.p.m.

In the case of `CCN(C)S(=O)(=O)c1ccc(Oc2c(C)cc(-n3ncc(=O)[nH]c3=O)cc2Cl)c(Cl)c1`, the MEC is listed as 3.8 p.p.m. The value for `Cc1cc(-n2ncc(=O)[nH]c2=O)ccc1Oc1ccc(S(C)(=O)=O)cc1` was 4 p.p.m; that for `O=c1cnn(-c2cc(Cl)c(S(=O)(=O)N3CCOCC3)c(Cl)c2)c(=O)[nH]1` was 30 p.p.m; that for `CS(=O)(=O)c1ccc(-n2ncc(=O)[nH]c2=O)cc1` was 500 p.p.m. Then `O=c1cnn(-c2cc(Cl)c(Cc3ccc(Cl)cc3)c(Cl)c2)c(=O)[nH]1`, with 0.25 p.p.m; and `Cc1cc(-n2ncc(=O)[nH]c2=O)cc(Cl)c1S(=O)(=O)c1ccc(Cl)cc1`, with 8 p.p.m. The value for `N#Cc1cccc(-n2ncc(=O)[nH]c2=O)c1` was 30 p.p.m. Compound `Cc1cc(-n2ncc(=O)[nH]c2=O)cc(C)c1Sc1ccc(Cl)cc1` [TIAZURIL] came in with an MEC of 0.5 p.p.m. Then `O=c1cnn(-c2ccc(S(=O)(=O)c3ccccc3)cc2)c(=O)[nH]1`, with 30 p.p.m. In turn, `Cc1cc(-n2ncc(=O)[nH]c2=O)cc(Cl)c1Oc1ccc(Cl)cc1` gave an MEC of 3.8 p.p.m. The value for `O=c1cnn(-c2ccc(F)c(C(F)(F)F)c2)c(=O)[nH]1` was 15 p.p.m. The value for `CC(=O)c1ccc(Sc2c(C)cc(-n3ncc(=O)[nH]c3=O)cc2Cl)cc1` was 0.25 p.p.m; that for `O=c1cnn(-c2ccc([N+](=O)[O-])cc2)c(=O)[nH]1` was 250 p.p.m; that for `Cc1cc(-n2ncc(=O)[nH]c2=O)ccc1C(O)c1ccccc1` (centres undefined) was 30 p.p.m.

The compound `O=c1cnn(-c2ccc(Oc3ccc(I)cc3)c(Cl)c2)c(=O)[nH]1` came in with an MEC of 7.5 p.p.m. The value for `O=c1cnn(-c2ccc(C(O)c3ccc(Cl)cc3)c(Cl)c2)c(=O)[nH]1` (centres undefined) was 2 p.p.m; that for `O=c1cnn(-c2ccccc2)c(=O)[nH]1` was 500 p.p.m; that for `Cc1cc(-n2ncc(=O)[nH]c2=O)cc(Cl)c1Sc1ccc(Cl)cc1` was 0.2 p.p.m. The value for `Cc1cc(-n2ncc(=O)[nH]c2=O)ccc1Oc1ccc(Cl)cc1Cl` was 7.5 p.p.m; that for `O=c1cnn(-c2ccc(Sc3ccc(Cl)cc3)c(Cl)c2)c(=O)[nH]1` was 2 p.p.m; that for `O=c1cnn(-c2ccc(Br)c(C(F)(F)F)c2)c(=O)[nH]1` was 15 p.p.m. Then `CSc1ccc(Oc2ccc(-n3ncc(=O)[nH]c3=O)cc2C)cc1`, with 2 p.p.m.

With `Cc1cc(C)cc(-n2ncc(=O)[nH]c2=O)c1`, the MEC was determined as 30 p.p.m. Then `O=c1cnn(-c2cccc(C(F)(F)F)c2)c(=O)[nH]1`, with 30 p.p.m. Then `O=c1cnn(-c2ccc(S(=O)(=O)c3ccc(Cl)cc3)cc2)c(=O)[nH]1`, with 4 p.p.m.

For `O=C(c1ccc(Cl)cc1)c1c(Cl)cc(-n2ncc(=O)[nH]c2=O)cc1Cl`, the MEC came out at 0.5 p.p.m. The value for `O=c1cnn(-c2ccc(S(=O)(=O)N3CCOCC3)c(Cl)c2)c(=O)[nH]1` was 30 p.p.m. `O=c1cnn(-c2ccc(Sc3ccc4ccccc4c3)c(Cl)c2)c(=O)[nH]1` came in with an MEC of 125 p.p.m. Then `O=c1cnn(-c2ccc(Oc3ccc(Cl)cc3Cl)c(Cl)c2)c(=O)[nH]1`, with 7.5 p.p.m; and `Cc1cc(-n2ncc(=O)[nH]c2=O)cc(C)c1C(=O)c1ccc(Cl)cc1`, with 15 p.p.m; and `O=c1cnn(-c2cccc(Cl)c2)c(=O)[nH]1`, with 125 p.p.m. Then `O=c1cnn(-c2ccc(Oc3ccccc3)cc2)c(=O)[nH]1`, with 500 p.p.m. `O=c1cnn(-c2cc(Cl)cc(Cl)c2)c(=O)[nH]1` displayed an MEC of 4 p.p.m.

With `Cc1cc(-n2ncc(=O)[nH]c2=O)cc(C)c1S(=O)(=O)c1ccc(Cl)cc1`, the MEC is 1 p.p.m. The compound `Cc1cc(-n2ncc(=O)[nH]c2=O)ccc1Oc1ccc(Br)cc1` returned an MEC of 7.5 p.p.m. `COc1cc(-n2ncc(=O)[nH]c2=O)cc(OC)c1OC` came in with an MEC of 1000 p.p.m. The value for `O=c1cnn(-c2ccc(S(=O)(=O)c3ccc(Br)cc3)cc2)c(=O)[nH]1` was 8 p.p.m; that for `COc1cc(OC)cc(-n2ncc(=O)[nH]c2=O)c1` was 500 p.p.m; that for `O=c1cnn(-c2cc(Cl)c(S(=O)(=O)c3ccc(Cl)cc3)c(Cl)c2)c(=O)[nH]1` was 0.5 p.p.m.

Consider `Cc1cc(-n2ncc(=O)[nH]c2=O)cc(C)c1[S+]([O-])c1ccc(Cl)cc1` (centres undefined), for which the MEC was determined as 1 p.p.m. The value for `N#CC(c1ccc(Cl)cc1)c1c(Cl)cc(-n2ncc(=O)[nH]c2=O)cc1Cl` (centres undefined) [DICLAZURIL] was 0.1 p.p.m. Then `Cc1cc(-n2ncc(=O)[nH]c2=O)cc(Cl)c1Oc1ccc(S(=O)(=O)NC2CC2)cc1Cl`, with 15 p.p.m. Then `CSc1ccc(Oc2c(C)cc(-n3ncc(=O)[nH]c3=O)cc2C)cc1`, with 2 p.p.m; and `CC(=O)c1ccc(Oc2c(C)cc(-n3ncc(=O)[nH]c3=O)cc2Cl)cc1`, with 2 p.p.m.
